The values below come from ChEMBL document CHEMBL5653630, “Activation of the p53-MDM4 regulatory axis defines the anti-tumour response to PRMT5 inhibition through its role in regulating cellular splicing” (Sci Rep, 2018).

The test system of assay [1] is MDA-MB-468. The assay can be described thus: Induction of cell cycle arrest in human MDA-MB-468 cells assessed as increase in 4n cell population measured upto 5000 nM measured for 7 to 10 days by propidium iodide staining based flow cytometric analysis. Type of assay: functional. The conditions noted are these: time 7-10 day. (A flow cytometer gives signals particle by particle.)

The test system of assay [2] is HT-29. Kind of assay: Antiproliferative activity against human HT-29 cells assessed as cell growth inhibition incubated for 10 days. The format is functional. The note with it: HT-29, 240 h, time 10 day. In short, it runs like this: (§1)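 Outsourced panel run in 384-well plates. Cells were grown in RPMI-1640/10% FBS or a special medium at 37°C, 5% CO2. Compound was added 24 h after seeding as a 10-point, 3.16-fold series in 0.1% DMSO. Medium was refreshed and cells re-dosed at 168 h, with a time-zero plate kept. At 240 h cells were fixed, nuclei stained and imaged. gIC50 is growth midway between untreated and time zero, from a 4-parameter fit.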

The subject of assay [3] is HT-3. Kind of assay: Antiproliferative activity against human HT-3 cells assessed as cell growth inhibition incubated for 10 days. Type of assay: functional. The conditions noted are these: HT-3, 240 h, time 10 day. In short, it runs like this:
as §1

The subject of assay [4] is SNB-19. Kind of assay: Antiproliferative activity against human SNB-19 cells assessed as cell growth inhibition incubated for 10 days. The format is functional. The conditions noted are these: SNB-19, 240 h, time 10 day.
For assay [5], the system named is H4. Kind of assay: Antiproliferative activity against human H4 cells assessed as cell growth inhibition incubated for 10 days. Type of assay: functional. The conditions noted are these: H4, 240 h, time 10 day. In short, it runs like this:
as §1

In assay [6] the test system is SW48. The assay can be described thus: Antiproliferative activity against human SW48 cells assessed as cell growth inhibition incubated for 10 days. The format is functional. The conditions noted are these: SW48, 240 h, time 10 day.
In assay [7] the test system is NCI-H460. Kind of assay: Antiproliferative activity against human NCI-H460 cells assessed as cell growth inhibition incubated for 10 days. The format is functional. The conditions noted are these: NCI-H460, 240 h, time 10 day.
Assay [8] deals with KLE. Kind of assay: Antiproliferative activity against human KLE cells assessed as cell growth inhibition incubated for 10 days. The format is functional. The conditions noted are these: 240 h, time 10 day. In short, it runs like this:
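Cells grown in RPMI-1640 with 10% FBS, 2 mM L-alanyl-L-glutamine and 1 mM Na pyruvate (or special medium) at 37°C, 5% CO2. Compound was added 24 h after seeding, with a parallel time-zero plate. Medium was replaced and the compound re-dosed at 168 h. Dosing used 10 concentrations (3.16-fold dilutions, 0.1% DMSO) over a 240 h incubation. Nuclei were stained and imaged. gIC50 is growth midway between untreated and time-zero, from a 4-parameter fit.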

Assay [9] has as its system COLO 320DM. The assay can be described thus: Antiproliferative activity against human Colo 320DM cells assessed as cell growth inhibition incubated for 10 days. The note with it: 240 h, time 10 day. The format is functional. In short, it runs like this: as §1
The nature of assay [10]: Antiproliferative activity against human C4-1 cells assessed as cell growth inhibition incubated for 10 days. The format is functional. The note with it: C4-1, 240 h, time 10 day. In short, it runs like this: (§2)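 Cells kept in RPMI-1640 with 10% FBS, 2 mM L-alanyl-L-glutamine and 1 mM Na pyruvate (or a special medium) at 37°C, 5% CO2. Compound added 24 h after seeding, 10 concentrations in 3.16-fold dilution, 0.1% DMSO final. Medium replaced and cells re-dosed at 168 h; 240 h incubation. Nuclei fixed, dye-stained and imaged. gIC50 = growth midway between untreated and time-zero cell counts, from a 4-parameter fit.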

In assay [11] the target is Protein arginine N-methyltransferase 5 (Homo sapiens) (UniProt O14744). Kind of assay: Inhibition of PRMT5 in human Z138 cells expressing full length MDM4 assessed as effect on p53 level at 1 uM incubated for 4 days by Western blot analysis. The format is cell-based. The note with it: time 4.0 day. On the technique in general: In western blotting, separated proteins are transferred to a membrane and probed.

Assay [12] concerns JEG-3. The assay can be described thus: Antiproliferative activity against human JEG-3 cells assessed as cell growth inhibition incubated for 10 days. The note with it: JEG-3, 240 h, time 10 day. The format is functional. In short, it runs like this:
(§3)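 Eurofins-panel 10-day assay in 384-well plates. Cells grown in RPMI-1640 with 10% FBS, 2 mM L-alanyl-L-glutamine and 1mM Na pyruvate, or a special medium, at 37°C in 5% CO₂. Compound added 24 h after seeding, 10-point 3.16-fold series in 0.1% DMSO. Medium replaced and compound re-dosed at 168 h. Nuclei fixed and stained after 240 h, then imaged to give a relative cell count. gIC50 is the concentration giving growth midway between untreated and time-zero counts, from a 4-parameter fit.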

For assay [13], the system named is LNCaP. Kind of assay: Antiproliferative activity against human LNCaP cells assessed as cell growth inhibition incubated for 10 days. The format is functional. The conditions noted are these: 240 h, time 10 day.
Assay [14] relates to SR. Kind of assay: Antiproliferative activity against human SR cells assessed as cell growth inhibition incubated for 10 days. The format is functional. The note with it: 240 h, time 10 day.
For assay [15], the system named is SW1353. Kind of assay: Antiproliferative activity against human SW1353 cells assessed as cell growth inhibition incubated for 10 days. Type of assay: functional. The conditions noted are these: SW1353, 240 h, time 10 day.
The test system of assay [16] is 639-V. Kind of assay: Antiproliferative activity against human 639-V cells assessed as cell growth inhibition incubated for 10 days. Type of assay: functional. The conditions noted are these: 240 h, time 10 day. In short, it runs like this:
as §2

The target of assay [17] is Protein arginine N-methyltransferase 5 (Homo sapiens) (UniProt O14744). The assay can be described thus: Inhibition of PRMT5 in human Z138 cells assessed as MDM4 splicing at 8 to 1000 nM incubated for 3 days by RT-PCR analysis. The conditions noted are these: dose 8-1000 nM, time 3.0 day. Type of assay: cell-based.
The test system of assay [18] is CWR22R. Kind of assay: Antiproliferative activity against human 22Rv1 cells assessed as cell growth inhibition incubated for 10 days. Type of assay: functional. The conditions noted are these: 22Rv1, 240 h, time 10 day. In short, it runs like this: as §2
For assay [19], the system named is K562. Kind of assay: Antiproliferative activity against human K562 cells assessed as cell growth inhibition incubated for 10 days. Type of assay: functional. The note with it: K562, 240 h, time 10 day. Summed up:
as §3

Activity calls are given as the source filed them. The calls are words filed in the database; no cut-off is given here.

Sequence of Protein arginine N-methyltransferase 5 (Homo sapiens) (O14744 whole entry): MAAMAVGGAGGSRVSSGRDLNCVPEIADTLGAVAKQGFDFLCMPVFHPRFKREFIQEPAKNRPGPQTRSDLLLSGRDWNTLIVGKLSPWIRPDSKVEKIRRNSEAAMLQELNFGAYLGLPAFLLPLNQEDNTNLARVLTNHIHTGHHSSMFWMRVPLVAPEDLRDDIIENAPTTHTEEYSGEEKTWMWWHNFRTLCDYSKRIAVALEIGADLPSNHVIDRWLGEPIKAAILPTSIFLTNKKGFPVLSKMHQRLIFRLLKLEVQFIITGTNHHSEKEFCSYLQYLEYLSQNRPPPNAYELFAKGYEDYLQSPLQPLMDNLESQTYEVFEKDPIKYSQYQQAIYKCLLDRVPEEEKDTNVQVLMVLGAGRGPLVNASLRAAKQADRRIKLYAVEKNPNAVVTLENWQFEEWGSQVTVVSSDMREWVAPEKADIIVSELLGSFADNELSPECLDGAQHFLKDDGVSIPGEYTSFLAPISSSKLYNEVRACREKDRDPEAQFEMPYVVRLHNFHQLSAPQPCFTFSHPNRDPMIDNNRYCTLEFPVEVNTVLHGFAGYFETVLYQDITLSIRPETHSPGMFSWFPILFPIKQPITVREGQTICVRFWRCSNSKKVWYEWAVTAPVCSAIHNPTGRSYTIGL

`CC(=O)N1CCC(Nc2cc(C(=O)NC[C@H](O)CN3CCc4ccccc4C3)ncn2)CC1` [PEMRAMETOSTAT]: in [1], the outcome was Active.

For `O=C(NC[C@H](O)CN1CCc2ccccc2C1)c1ccnc(NC2CCC2)c1`, the GI50 in assay [2] is 95.2 nM; in assay [3], 10 µM; in assay [4] it was 223 nM; in assay [5], 151 nM; in [6], 10 µM; in assay [7] it was 224 nM. Also, the concentration for 50% growth inhibition (GI50) stood at 10 µM in assay [8]; 82.5 nM in assay [9]; 139 nM in assay [10]; 216 nM in [12]; 2930 nM in assay [13]; 275 nM in assay [14]. In addition, the GI50 stood at 129 nM in assay [15], 342 nM in assay [16], 2480 nM in assay [18] and 146 nM in [19]. Further, the inhibition result in assay [11] is “inactive”. The inhibition entry in [17] is “Active”.

One may read the GI50 as the concentration at which growth is held to half of that of the control.
